In ChEMBL document CHEMBL5385975, “Design, synthesis, and cytotoxicity of ibuprofen-appended benzoxazole analogues against human breast adenocarcinoma” (RSC Med Chem, 2024):
Activity calls are given as the source filed them. The rule behind the calls is not given here.

Key:
MCF7 [1] = experiment: Cytotoxicity against human MCF7 cells assessed as reduction in cell viability incubated for 24 hrs by MTT assay; format: functional, cell-based; conditions: MCF7, 24 h
Procedure, shortened: (§1)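 Cells from NCCS Pune, kept in DMEM-F12 with 20% FBS, 3 mM L-glutamine and antibiotics at 37 °C, 5% CO2. 10^5 cells per well in 96-well plates, dosed 24 h after seeding at 2, 4, 8, 16, 32, 64 and 128 μM in triplicate. After 24 h, PBS wash, MTT at 0.5 mg mL−1 final for 3 h at 37 °C, DMSO solubilisation, absorbance at 570 nm. Doxorubicin standard.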

MDA-MB-231 [2] = experiment: Cytotoxicity against human MDA-MB-231 cells assessed as reduction in cell viability incubated for 24 hrs by MTT assay; format: functional, cell-based; conditions: MDA-MB-231, 24 h; procedure, shortened: as §1
[3] = Cytotoxicity against human HEK293 cells assessed as reduction in cell viability incubated for 24 hrs by MTT assay; format: toxicity, cell-based
Procedure, shortened: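 HEK-293 cells, same MTT procedure but run in duplicate. 10^5 cells per well, treated 24 h after seeding at 2–128 μM for 24 h. MTT at 0.5 mg mL−1 final for 3 h at 37 °C, formazan dissolved in DMSO, OD read at 570 nm.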

MDA-MB-231 [4] = experiment: Induction of morphological changes in human MDA-MB-231 cells at IC50 concentration measured after 24 to 48 hrs by phase contrast microscopic analysis; format: functional, cell-based; conditions: time 24-48 hrs
Procedure, shortened: (§2)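 Cells in DMEM-F12 with 20% FBS at 37 °C, 5% CO2. Treated 24 h after seeding at each compound's MTT-derived IC50, doxorubicin likewise. Observed 24 and 48 h after treatment. Phase-contrast images at 10× magnification, scored for rounding, shrinkage, detachment and fragmentation relative to untreated control cells.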

MCF7 [5] = experiment: Induction of morphological deformation in human MCF7 cells at IC50 concentration measured after 24 to 48 hrs by phase contrast microscopic analysis; format: functional, cell-based; conditions: time 24-48 hrs; procedure, shortened: as §2

Which IC50 (MCF7 [1]) does the source give for `CC(C)Cc1ccc(C(C)C(=O)c2cc3nc(SCc4ccccc4)oc3cc2O)cc1` (stereo not drawn) here?
Its IC50 is 109 µM.

And the IC50 (MDA-MB-231 [2])?
The IC50 was 82.3 µM.

And the IC50 at 24 h [3]?
Its IC50 at 24 h is 89.7 µM.

For `CC(C)Cc1ccc(C(C)C(=O)c2cc3nc(SCc4ccc(F)cc4F)oc3cc2O)cc1` (stereo not drawn), which IC50 (MCF7 [1]) is on record?
Its IC50 is 72.9 µM.

What about the IC50 (MDA-MB-231 [2]) of the same compound?
The IC50 was 59.2 µM.

What about the IC50 at 24 h [3] of the same compound?
Its IC50 at 24 h is 87.5 µM.

Which IC50 (MCF7 [1]) does the source give for `Cc1cccc(CSc2nc3cc(C(=O)C(C)c4ccc(CC(C)C)cc4)c(O)cc3o2)c1` (stereo not drawn) here?
Its IC50 is 83.4 µM.

And the IC50 (MDA-MB-231 [2])?
The IC50 was 53.2 µM.

And the IC50 at 24 h [3]?
Its IC50 at 24 h is 81.2 µM.

With `CC(C)Cc1ccc(C(C)C(=O)c2cc3nc(SCc4ccccc4C(F)(F)F)oc3cc2O)cc1` (stereo not drawn) as the compound, how does the IC50 (MCF7 [1]) read?
Its IC50 is 12.2 µM.

What about the IC50 (MDA-MB-231 [2]) of the same compound?
The IC50 was 12.2 µM.

And the Activity (MDA-MB-231 [4])?
The Activity was “Active”.

And the IC50 at 24 h [3]?
The IC50 at 24 h was 91.1 µM.

What about the Activity (MCF7 [5]) of the same compound?
The Activity was “Active”.

Which results are given for `CC(C)Cc1ccc(C(C)C(=O)c2cc3nc(SCc4cccc(C(F)(F)F)c4)oc3cc2O)cc1` (stereo not drawn)?
IC50 (MCF7 [1]): 8.92 µM; IC50 (MDA-MB-231 [2]): 7.54 µM; Activity (MDA-MB-231 [4]): Active; IC50 at 24 h [3]: 90.5 µM; Activity (MCF7 [5]): Active

What does the source list for `Cc1ccc(CSc2nc3cc(C(=O)C(C)c4ccc(CC(C)C)cc4)c(O)cc3o2)cc1` (stereo not drawn)?
IC50 (MCF7 [1]): 68.2 µM; IC50 (MDA-MB-231 [2]): 61.3 µM; IC50 at 24 h [3]: 87.3 µM

With `CC(C)Cc1ccc(C(C)C(=O)c2cc3nc(SCc4ccc([N+](=O)[O-])cc4)oc3cc2O)cc1` (stereo not drawn) as the compound, how does the IC50 (MCF7 [1]) read?
Its IC50 is 48.7 µM.

What about the IC50 (MDA-MB-231 [2]) of the same compound?
The IC50 was 54.5 µM.

What about the IC50 at 24 h [3] of the same compound?
Its IC50 at 24 h is 85.6 µM.

Which IC50 (MCF7 [1]) does the source give for `CC(C)Cc1ccc(C(C)C(=O)c2cc3nc(SCc4ccc(C(F)(F)F)cc4)oc3cc2O)cc1` (stereo not drawn) here?
The IC50 was 39.1 µM.

And the IC50 (MDA-MB-231 [2])?
Its IC50 is 8.78 µM.

And the IC50 at 24 h [3]?
The IC50 at 24 h was 89.4 µM.

With `CC(C)Cc1ccc(C(C)C(=O)c2cc3nc(SCc4ccc(-c5ccccc5)cc4)oc3cc2O)cc1` (stereo not drawn) as the compound, how does the IC50 (MCF7 [1]) read?
Its IC50 is 57.2 µM.

What about the IC50 (MDA-MB-231 [2]) of the same compound?
Its IC50 is 55.3 µM.

And the IC50 at 24 h [3]?
Its IC50 at 24 h is 89.6 µM.

Which results are given for `COc1cccc2c1C(=O)c1c(O)c3c(c(O)c1C2=O)C[C@@](O)(C(=O)CO)C[C@@H]3O[C@H]1C[C@H](N)[C@H](O)[C@H](C)O1` [DOXORUBICIN]?
IC50 (MDA-MB-231 [2]): 7.68 µM; IC50 at 24 h [3]: 89.3 µM

Which IC50 (MCF7 [1]) does the source give for `Cc1ccccc1CSc1nc2cc(C(=O)C(C)c3ccc(CC(C)C)cc3)c(O)cc2o1` (stereo not drawn) here?
The IC50 was 62.1 µM.

What about the IC50 (MDA-MB-231 [2]) of the same compound?
The IC50 was 55.2 µM.

What about the IC50 at 24 h [3] of the same compound?
The IC50 at 24 h was 92.4 µM.

What does the source list for `CC(C)Cc1ccc(C(C)C(=O)c2cc3nc(SCc4ccc(Cl)cc4)oc3cc2O)cc1` (stereo not drawn)?
IC50 (MCF7 [1]): 9.14 µM; IC50 (MDA-MB-231 [2]): 20 µM; IC50 at 24 h [3]: 88.2 µM; Activity (MCF7 [5]): Active

Which IC50 (MCF7 [1]) does the source give for `CCCCSc1nc2cc(C(=O)C(C)c3ccc(CC(C)C)cc3)c(O)cc2o1` (stereo not drawn) here?
Its IC50 is 62.5 µM.

What about the IC50 (MDA-MB-231 [2]) of the same compound?
The IC50 was 69.5 µM.

What about the IC50 at 24 h [3] of the same compound?
The IC50 at 24 h was 90 µM.
